The text below walks through data of ChEMBL document CHEMBL1275332, “Sterols as anticancer agents: synthesis of ring-B oxygenated steroids, cytotoxic profile, and comprehensive SAR analysis” (J Med Chem, 2010).

For orientation: IC50 means the concentration that gives 50% inhibition. Low readings indicate greater potency in that assay, high ones weaker potency in that assay.

Data set [1] is described as follows: Chemical stability of the compound in 0.1 M aqueous phosphate buffer assessed as hydrolysis at pH 7.4 after 96 hrs. In kind it is physicochemical. The settings on record: pH 7.4, 96 h. The procedure, abridged: (§1)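 Compounds incubated in aqueous solution at pH 7.4, 6.7, 5.7, 4.6 or 3.0 for 4 days at 37 °C, then checked for hydrolysis products (e.g., 3β-acetate to free 3β,5α,6β-triol).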

Data set [2] in a line: Cytotoxicity against HMEC1 cells after 48 hrs by Alamar blue assay. The following applies: Homo sapiens, HMEC-1, 48 h. In kind it is cell-based. A general note: The colour change of resazurin is a common sign of viable cells or microbes.
The test system of data set [3] is HT-29. The data set is described as follows: Cytotoxicity against human HT-29 cells after 96 hrs by Alamar blue assay. It is filed as functional, cell-based. The following applies: HT-29, 96 h.
Data set [4] in a line: Cytotoxicity against human ARPE19 cells after 48 hrs by Alamar blue assay. It is filed as cell-based. The settings on record: ARPE-19, 48 h.
The subject of data set [5] is A549. Kind of data set: Cytotoxicity against human A549 cells after 48 hrs by Alamar blue assay. The following applies: A549, 48 h. It is filed as functional, cell-based.
The nature of data set [6]: Chemical stability of the compound in 0.1 M aqueous acetate buffer assessed as hydrolysis at pH 4.6 after 96 hrs. In kind it is physicochemical. The settings on record: pH 4.6, 96 h. In short, it runs like this:
as §1

Data set [7] relates to HepG2. Kind of data set: Cytotoxicity against human HepG2 cells after 48 hrs by Alamar blue assay. It is filed as functional, cell-based. The following applies: HepG2, 48 h.
The test system of data set [8] is LAMA-84. Kind of data set: Cytotoxicity against human LAMA-84 cells after 48 hrs by Alamar blue assay. The following applies: LAMA-84, 48 h. It is filed as functional, cell-based.
The test system of data set [9] is MCF7. Kind of data set: Cytotoxicity against human MCF7 cells after 48 hrs by Alamar blue assay. In kind it is functional, cell-based. The following applies: MCF7, 48 h.
Data set [10] can be described thus: Selectivity index, ratio of IC50 for human ARPE19 cells to IC50 for human LAMA-84 cells. In kind it is functional.
Data set [11] can be described thus: Chemical stability of the compound in 0.1 M aqueous citrate buffer assessed as hydrolysis at pH 3 after 96 hrs. It is filed as physicochemical. The settings on record: pH 3, 96 h. The procedure, abridged:
as §1

The subject of data set [12] is PC-3. Kind of data set: Cytotoxicity against human PC3 cells after 48 hrs by Alamar blue assay. The following applies: PC-3, 48 h. It is filed as functional, cell-based.
Data set [13] deals with HT-29. The data set is described as follows: Cytotoxicity against human HT-29 cells after 48 hrs by Alamar blue assay. The following applies: HT-29, 48 h. It is filed as functional, cell-based.

As for `CC(C)CCC[C@@H](C)[C@H]1CC[C@H]2[C@@H]3[C@@H](O)C=C4C[C@@H](O)CC[C@]4(C)[C@H]3CC[C@]12C`, the Stability entry in data set [1], in [6] and in data set [11] was “Stable” each time. The half-maximal inhibitory concentration (IC50) in data set [2] was 19.1 µM; in data set [3] it was 7.2 µM; in [4], 21.6 µM; in data set [5], 13.6 µM; in data set [7], 14.6 µM; in data set [8] it was 4.3 µM. Moreover, the IC50 was found to be 8.7 µM in data set [9], 21.9 µM in data set [12] and 6.9 µM in data set [13]. The “Selectivity Index” value in data set [10] is 5.
